Test results taken from ChEMBL document CHEMBL4138085, “Design, synthesis and antimicrobial evaluation of novel benzimidazole-incorporated sulfonamide analogues” (Eur J Med Chem, 2017).
Converted amounts (≈) assume the structure as drawn. The source made the active and inactive calls. No cut-off for these calls is given here.

Columns and labels:
Albumin [1] = target: T1, Albumin (Homo sapiens, UniProt P02768); assay: Binding affinity to human serum albumin assessed as quenching constant at 273 K by fluorescence spectroscopic analysis; format: ADME; conditions: isolated protein
T1 sequence (P02768 whole entry): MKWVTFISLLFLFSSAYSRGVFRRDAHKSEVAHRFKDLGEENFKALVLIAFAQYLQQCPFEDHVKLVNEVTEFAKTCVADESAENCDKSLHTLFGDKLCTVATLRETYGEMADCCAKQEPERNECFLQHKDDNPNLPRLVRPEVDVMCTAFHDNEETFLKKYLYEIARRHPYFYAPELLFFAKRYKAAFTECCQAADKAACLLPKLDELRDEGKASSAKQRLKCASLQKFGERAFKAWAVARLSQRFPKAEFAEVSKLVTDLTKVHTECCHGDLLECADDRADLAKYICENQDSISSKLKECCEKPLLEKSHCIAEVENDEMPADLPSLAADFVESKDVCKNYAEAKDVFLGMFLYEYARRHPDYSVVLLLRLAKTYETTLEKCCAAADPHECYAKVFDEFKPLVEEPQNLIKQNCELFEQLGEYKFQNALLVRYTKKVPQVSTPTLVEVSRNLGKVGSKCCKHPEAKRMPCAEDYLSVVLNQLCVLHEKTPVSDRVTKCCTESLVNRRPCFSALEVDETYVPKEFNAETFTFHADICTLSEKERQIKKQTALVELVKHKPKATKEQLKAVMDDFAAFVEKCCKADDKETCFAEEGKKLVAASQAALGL
Procedure, shortened: (§1)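 Intrinsic fluorescence of HSA (single Trp-214, emission peak 348 nm) was recorded with increasing compound concentration at several temperatures. Quenching data were fitted to the Stern-Volmer equation F0/F = 1 + KSV[Q] = 1 + Kqτ0[Q] to give KSV, and Kq was derived via τ0.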

Albumin [2] = target: T1, Albumin; assay: Binding affinity to human serum albumin assessed as quenching constant at 293 K by fluorescence spectroscopic analysis; format: ADME; conditions: isolated protein; procedure, shortened: as §1
Albumin [3] = target: T1, Albumin; assay: Binding affinity to human serum albumin assessed as Stern-Volmer quenching constant at 273 K by fluorescence spectroscopic analysis; format: ADME; conditions: isolated protein; procedure, shortened: as §1
Pichia norvegensis = assay: Antifungal activity against Candida mycoderma after 24 hrs by NCCLS two fold broth microdilution method; format: functional
Albumin [4] = target: T1, Albumin; assay: Binding affinity to human serum albumin at 313 K by modified Stern-Volmer method; format: ADME; conditions: isolated protein
Albumin [5] = target: T1, Albumin; assay: Binding affinity to human serum albumin assessed as change in entropy at 273 K by van't Hoff plot analysis; format: ADME; conditions: isolated protein
Albumin [6] = target: T1, Albumin; assay: Binding affinity to human serum albumin assessed as quenching constant at 313 K by fluorescence spectroscopic analysis; format: ADME; conditions: isolated protein; procedure, shortened: as §1
Bacillus subtilis [7] = assay: Antibacterial activity against Bacillus subtilis ATCC 21216 after 24 hrs by NCCLS two fold broth microdilution method; format: functional; conditions: ATCC 21216, 24 h
Procedure, shortened: (§2)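 Two-fold serial broth microdilution in 96-well plates following NCCLS. Compounds were dissolved in DMSO as stocks, then diluted in Mueller–Hinton broth to final concentrations of 0.5–512 µg/mL. Plates were inoculated and incubated at 37 °C for 24 h, with growth read visually and spectrophotometrically. MIC was taken as the lowest concentration giving complete growth inhibition. Run in triplicate, with a DMSO-plus-inoculum solvent control.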

Albumin [8] = target: T1, Albumin; assay: Binding affinity to human serum albumin at 273 K by scatchard plot analysis; format: ADME; conditions: isolated protein
Aspergillus flavus [9] = assay: Potency index, ratio of Fluconazole MIC to compound MIC for Aspergillus flavus; format: functional
Albumin [10] = target: T1, Albumin; assay: Binding affinity to human serum albumin assessed as change in enthalpy at 273 K by van't Hoff plot analysis; format: ADME; conditions: isolated protein
Staphylococcus aureus [11] = assay: Antibacterial activity against methicillin-resistant Staphylococcus aureus N315 after 24 hrs by NCCLS two fold broth microdilution method; format: functional; conditions: N315, 24 h
Procedure, shortened: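 Two-fold serial broth microdilution per NCCLS. Chloromycin and norfloxacin as reference drugs; DMSO with inoculum, no drug, as solvent control. Incubation 37 °C for 24 h. Growth read visually and spectrophotometrically. MIC is the lowest concentration completely inhibiting growth; triplicate.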

Pseudomonas aeruginosa [12] = assay: Antibacterial activity against Pseudomonas aeruginosa ATCC 27853 after 24 hrs by NCCLS two fold broth microdilution method; format: functional; conditions: ATCC 27853, 24 h
Procedure, shortened: (§3)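 Two-fold serial broth microdilution in 96-well plates following NCCLS. Plates were inoculated and incubated at 37 °C for 24 h, with growth read visually and spectrophotometrically. MIC was taken as the lowest concentration giving complete growth inhibition. Run in triplicate, with a DMSO-plus-inoculum solvent control.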

Calf thymus DNA [13] = assay: Binding affinity to calf thymus DNA assessed as hypochromic effect up to 1.6 10^-5 mol/L by UV-vis absorption spectra analysis; format: nucleic-acid assay; conditions: Bos taurus
Procedure, shortened: (§4)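 Calf thymus DNA was held at a fixed concentration and titrated with increasing amounts of compound. UV-vis absorption spectra were recorded, following the DNA absorption maximum at 260 nm.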

Albumin [14] = target: T1, Albumin; assay: Binding affinity to human serum albumin at 293 K by modified Stern-Volmer method; format: ADME; conditions: isolated protein
Albumin [15] = target: T1, Albumin; assay: Binding affinity to human serum albumin assessed as Stern-Volmer quenching constant at 313 K by fluorescence spectroscopic analysis; format: ADME; conditions: isolated protein; procedure, shortened: as §1
Calf thymus DNA [16] = assay: Inhibition of neutral red binding to calf thymus DNA up to 0.48 10^-5 mol/L by UV-vis absorption spectra analysis; format: nucleic-acid assay; conditions: Bos taurus
Staphylococcus aureus [17] = assay: Antibacterial activity against Staphylococcus aureus ATCC 25923 after 24 hrs by NCCLS two fold broth microdilution method; format: functional; conditions: ATCC 25923, 24 h; procedure, shortened: as §2
Salmonella typhi [18] = assay: Potency index, ratio of Chloromycin MIC to compound MIC for Bacillus typhi; format: functional, Salmonella enterica subsp. enterica serovar Typhi
Calf thymus DNA [19] = assay: Binding affinity to calf thymus DNA assessed as hyperchromic effect up to 1.6 10^-5 mol/L by UV-vis absorption spectra analysis; format: nucleic-acid assay; conditions: Bos taurus; procedure, shortened: as §4
Escherichia coli = assay: Antibacterial activity against Escherichia coli ATCC 8099 after 24 hrs by NCCLS two fold broth microdilution method; format: functional; conditions: ATCC 8099, 24 h; procedure, shortened: as §3
Albumin [20] = target: T1, Albumin; assay: Binding affinity to human serum albumin up to 1.6 10^-5 mol/L by UV-vis absorption spectra analysis; format: ADME; conditions: isolated protein
Bacillus = assay: Antibacterial activity against Bacillus proteus ATCC 13315 after 24 hrs by NCCLS two fold broth microdilution method; format: functional; conditions: ATCC 13315, 24 h; procedure, shortened: as §2
Albumin [21] = target: T1, Albumin; assay: Binding affinity to human serum albumin at 293 K by scatchard plot analysis; format: ADME; conditions: isolated protein
Saccharomyces cerevisiae = assay: Antifungal activity against Saccharomyces cerevisiae after 24 hrs by NCCLS two fold broth microdilution method; format: functional
Procedure, shortened: (§5)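 Two-fold serial microdilution following NCCLS. A spore suspension in sterile distilled water was prepared from one-day-old cultures grown on Sabouraud agar and adjusted to a final 1–5 × 10^3 spores/mL. DMSO stocks were diluted in RPMI 1640 to eleven concentrations (0.5–512 µg/mL), inoculated and held at 35 °C for 24 h. Growth was read visually and spectrophotometrically, MIC was the lowest concentration with complete inhibition, and runs were in triplicate.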

Albumin [22] = target: T1, Albumin; assay: Binding affinity to human serum albumin assessed as Gibbs free energy change at 313 K by van't Hoff plot analysis; format: ADME; conditions: isolated protein
Albumin [23] = target: T1, Albumin; assay: Binding affinity to human serum albumin assessed as Stern-Volmer quenching constant at 293 K by fluorescence spectroscopic analysis; format: ADME; conditions: isolated protein; procedure, shortened: as §1
Salmonella typhi [24] = assay: Antibacterial activity against Bacillus typhi after 24 hrs by NCCLS two fold broth microdilution method; format: functional, Salmonella enterica subsp. enterica serovar Typhi; conditions: Salmonella enterica
Procedure, shortened: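 Two-fold serial broth microdilution per NCCLS. DMSO stocks diluted in Mueller–Hinton broth to 512, 256, 128, 64, 32, 16, 8, 4, 2, 1, 0.5 µg/mL. Chloromycin and norfloxacin as reference drugs; DMSO with inoculum, no drug, as solvent control. Incubation 37 °C for 24 h. Growth read visually and spectrophotometrically. MIC is the lowest concentration completely inhibiting growth; triplicate.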

Calf thymus DNA [25] = assay: Binding affinity to calf thymus DNA by UV-vis absorption spectra analysis; format: nucleic-acid assay; conditions: Bos taurus; procedure, shortened: as §4
Albumin [26] = target: T1, Albumin; assay: Binding affinity to human serum albumin by fluorescence spectroscopic analysis; format: ADME; conditions: isolated protein
Albumin [27] = target: T1, Albumin; assay: Binding affinity to human serum albumin assessed as Gibbs free energy change at 273 K by van't Hoff plot analysis; format: ADME; conditions: isolated protein
Calf thymus DNA [28] = assay: Binding affinity to calf thymus DNA assessed as increase in maximum absorption by UV-vis absorption spectra analysis; format: nucleic-acid assay; conditions: Bos taurus; procedure, shortened: as §4
Micrococcus luteus = assay: Antibacterial activity against Micrococcus luteus ATCC 4698 after 24 hrs by NCCLS two fold broth microdilution method; format: functional; conditions: NCTC 2665, 24 h; procedure, shortened: as §2
Aspergillus flavus [29] = assay: Antifungal activity against Aspergillus flavus after 24 hrs by NCCLS two fold broth microdilution method; format: functional; procedure, shortened: as §5
Albumin [30] = target: T1, Albumin; assay: Binding affinity to human serum albumin at 273 K by modified Stern-Volmer method; format: ADME; conditions: isolated protein
Albumin [31] = target: T1, Albumin; assay: Binding affinity to human serum albumin assessed as Gibbs free energy change at 293 K by van't Hoff plot analysis; format: ADME; conditions: isolated protein
Cyberlindnera jadinii = assay: Antifungal activity against Candida utilis after 24 hrs by NCCLS two fold broth microdilution method; format: functional; conditions: Williopsis jadinii; procedure, shortened: as §5
Candida albicans = assay: Antifungal activity against Candida albicans ATCC 76615 after 24 hrs by NCCLS two fold broth microdilution method; format: functional; conditions: ATCC 76615, 24 h; procedure, shortened: as §5
Albumin [32] = target: T1, Albumin; assay: Binding affinity to human serum albumin at 313 K by scatchard plot analysis; format: ADME; conditions: isolated protein
Staphylococcus aureus [33] = assay: Potency index, ratio of norfloxacin MIC to compound MIC for Staphylococcus aureus ATCC 25923; format: functional
Bacillus subtilis [34] = assay: Potency index, ratio of Chloromycin MIC to compound MIC for Bacillus subtilis ATCC 21216; format: functional
Staphylococcus aureus [35] = assay: Potency index, ratio of Chloromycin MIC to compound MIC for Staphylococcus aureus ATCC 25923; format: functional
Pseudomonas aeruginosa [36] = assay: Potency index, ratio of Chloromycin MIC to compound MIC for Pseudomonas aeruginosa ATCC 27853; format: functional

CC(=O)Nc1ccc(S(=O)(=O)Cc2nc3ccccc3n2Cc2ccc(Cl)cc2Cl)cc1
Kq (Albumin [1]): 8.2 ×10¹² L/mol/s
Kq (Albumin [2]): 6.38 ×10¹² L/mol/s
KSV (Albumin [3]): 5.25 ×10⁴ L/mol
MIC (Pichia norvegensis): 512 µg/mL (≈ 1050 µM)
Ka (Albumin [4]): 10600 M⁻¹
deltaS (Albumin [5]): 74.429 J/mol/K
Kq (Albumin [6]): 4.72 ×10¹² L/mol/s
MIC (Bacillus subtilis [7]): 16 µg/mL (≈ 32.8 µM)
Kb (Albumin [8]): 65600 M⁻¹
Ratio (Aspergillus flavus [9]): 16
deltaH (Albumin [10]): -0.196 kcal/mol
MIC (Staphylococcus aureus [11]): 128 µg/mL (≈ 262 µM)
MIC (Pseudomonas aeruginosa [12]): 16 µg/mL (≈ 32.8 µM)
Activity (Calf thymus DNA [13]): inactive
Ka (Albumin [14]): 10800 M⁻¹
KSV (Albumin [15]): 3.02 ×10⁴ L/mol
inhibition (Calf thymus DNA [16]): Active
MIC (Staphylococcus aureus [17]): 64 µg/mL (≈ 131 µM)
Ratio (Salmonella typhi [18]): 8
Activity (Calf thymus DNA [19]): Active
MIC (Escherichia coli): 8 µg/mL (≈ 16.4 µM)
Activity (Albumin [20]): Active
MIC (Bacillus): 32 µg/mL (≈ 65.5 µM)
Kb (Albumin [21]): 59300 M⁻¹
MIC (Saccharomyces cerevisiae): 128 µg/mL (≈ 262 µM)
deltaG (Albumin [22]): -5.7639 kcal/mol
KSV (Albumin [23]): 4.08 ×10⁴ L/mol
MIC (Salmonella typhi [24]): 4 µg/mL (≈ 8.19 µM)
K (Calf thymus DNA [25]): 1.52 ×10⁴ L/mol
Activity (Albumin [26]): Dose-dependent effect
deltaG (Albumin [27]): -5.0523 kcal/mol
Activity (Calf thymus DNA [28]): Dose-dependent effect
MIC (Micrococcus luteus): 128 µg/mL (≈ 262 µM)
MIC (Aspergillus flavus [29]): 32 µg/mL (≈ 65.5 µM)
Ka (Albumin [30]): 11100 M⁻¹
deltaG (Albumin [31]): -5.2682 kcal/mol
MIC (Cyberlindnera jadinii): 128 µg/mL (≈ 262 µM)
MIC (Candida albicans): 512 µg/mL (≈ 1050 µM)
Kb (Albumin [32]): 42100 M⁻¹

CC(=O)Nc1ccc(S(=O)(=O)Cc2nc3ccccc3n2Cc2ccc(F)cc2)cc1
Kq (Albumin [1]): 5.09 ×10¹² L/mol/s
Kq (Albumin [2]): 3.44 ×10¹² L/mol/s
KSV (Albumin [3]): 3.26 ×10⁴ L/mol
MIC (Pichia norvegensis): 64 µg/mL (≈ 146 µM)
Ka (Albumin [4]): 35800 M⁻¹
deltaS (Albumin [5]): 82.61 J/mol/K
Kq (Albumin [6]): 2.86 ×10¹² L/mol/s
MIC (Bacillus subtilis [7]): 16 µg/mL (≈ 36.6 µM)
Kb (Albumin [8]): 78600 M⁻¹
deltaH (Albumin [10]): -0.4199 kcal/mol
MIC (Staphylococcus aureus [11]): 16 µg/mL (≈ 36.6 µM)
MIC (Pseudomonas aeruginosa [12]): 256 µg/mL (≈ 585 µM)
Activity (Calf thymus DNA [13]): inactive
Ka (Albumin [14]): 36900 M⁻¹
KSV (Albumin [15]): 1.83 ×10⁴ L/mol
inhibition (Calf thymus DNA [16]): Active
MIC (Staphylococcus aureus [17]): 4 µg/mL (≈ 9.14 µM)
Activity (Calf thymus DNA [19]): Active
Ratio (Staphylococcus aureus [33]): 2
MIC (Escherichia coli): 32 µg/mL (≈ 73.1 µM)
Activity (Albumin [20]): Active
MIC (Bacillus): 32 µg/mL (≈ 73.1 µM)
Kb (Albumin [21]): 58400 M⁻¹
MIC (Saccharomyces cerevisiae): 64 µg/mL (≈ 146 µM)
deltaG (Albumin [22]): -6.3991 kcal/mol
KSV (Albumin [23]): 2.2 ×10⁴ L/mol
Ratio (Bacillus subtilis [34]): 2
Ratio (Staphylococcus aureus [35]): 2
MIC (Salmonella typhi [24]): 16 µg/mL (≈ 36.6 µM)
K (Calf thymus DNA [25]): 1.26 ×10⁴ L/mol
Activity (Albumin [26]): Dose-dependent effect
deltaG (Albumin [27]): -5.81 kcal/mol
Activity (Calf thymus DNA [28]): Dose-dependent effect
MIC (Micrococcus luteus): 64 µg/mL (≈ 146 µM)
MIC (Aspergillus flavus [29]): 64 µg/mL (≈ 146 µM)
Ka (Albumin [30]): 54300 M⁻¹
deltaG (Albumin [31]): -6.1047 kcal/mol
MIC (Cyberlindnera jadinii): 16 µg/mL (≈ 36.6 µM)
Ratio (Pseudomonas aeruginosa [36]): 4
MIC (Candida albicans): 64 µg/mL (≈ 146 µM)
Kb (Albumin [32]): 41600 M⁻¹
